From article PMC4383680 (Nature, 2015)
Entries after “also recorded” stand apart in the source; their conditions may differ. No end group written: not given here.

What was measured:
MC4R - Gαi = test: Coupling of MC4R to Gαi; type: cell-based; conditions: Extended Data Fig. 6a–c
PVN MC4R neurons [1] = test: Firing frequency of PVN MC4R neurons; type: cell-based, mouse
Procedure, shortened: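 Slices from MC4R-GFP mice, 200 μm, cut at 44–49°, held in oxygenated ACSF at 31 °C. AgRP applied to the bath. Cells held around −50 mV so they fire spontaneously. Firing frequency counted for 3 min before peptide and for 3 min at 7–11 min after, then compared.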

PVN MC4R neurons [2] = test: Current clamp membrane potential of PVN MC4R neurons, hypothalamic slices; type: cell-based, mouse; conditions: for amplitude of α-MSH depolarization at higher concentration of salt: BaCl2 >1 mM, CsCl >2.5 mM; for effect of BaCl2 or CsCl on α-MSH induced depolarization: external, various concentrations
Procedure, shortened: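 MC4R-GFP mouse hypothalamic slices, 200 μm, cut at 44–49° to horizontal in near-freezing oxygenated aCSF and kept in oxygenated ACSF at 31 °C. α-MSH (250 nM) bath-applied. Continuous current clamp with membrane potential held at −55 to −60 mV to prevent spontaneous firing. Potential averaged over 3 min before peptide versus a 3 min window 7–11 min after. Zero-ATP internal at pH 7.2, 298 mosmol/kg.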

MC4R [3] = target: T1, MC4R (Homo sapiens, UniProt P32245); test: β-arrestin recruitment; type: cell-based; conditions: increasing concentrations, PathHunter, 90 min, 37 °C
T1 sequence (P32245 whole entry): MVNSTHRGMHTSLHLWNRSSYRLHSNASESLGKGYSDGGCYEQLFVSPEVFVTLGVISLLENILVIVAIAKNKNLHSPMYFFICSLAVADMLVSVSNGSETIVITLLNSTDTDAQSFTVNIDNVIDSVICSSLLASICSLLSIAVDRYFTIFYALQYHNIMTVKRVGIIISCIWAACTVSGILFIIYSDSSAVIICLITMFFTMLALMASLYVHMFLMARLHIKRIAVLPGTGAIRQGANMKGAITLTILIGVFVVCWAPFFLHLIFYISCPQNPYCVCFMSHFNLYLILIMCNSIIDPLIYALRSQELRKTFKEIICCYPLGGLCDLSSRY

[4] = target: MC4R + Kir7.1 (M125R) in HEK293 cells (Homo sapiens, UniProt P32245); type: cell-based
Sequence of MC4R + Kir7.1 (M125R) in HEK293 cells (P32245 whole entry, stated change not applied): as the sequence (P32245 whole entry) above

PVN MC4R neurons [5] = test: Voltage clamp; type: cell-based, mouse
[6] = system: inward rectifying K+ (Kir) channels; conditions: at concentrations that block other Kir channels; ref [12]; cited from earlier work
[7] = system: D1 dopamine receptor in PVN neurons; test: D1 receptor mediated depolarization of PVN neurons; type: cell-based, mouse; conditions: 5 μM SKF83822
Procedure, shortened: (§1)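 Mouse hypothalamic slices, 200 μm, cut at 44–49° from horizontal in oxygenated near-freezing aCSF and transferred to oxygenated ACSF at 31 °C. PVN neurons recorded in whole cell mode. Cells accepted only with holding current ≤30 pA at −70 mV, large rebound spikes, ability to fire, and no blebbing or visible nucleus.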

[8] = system: μ-opioid receptor in PVN MC4R neurons; test: μ-opioid; type: cell-based, mouse; conditions: DAMGO 10 μM; for effect on DAMGO response: GTPγS 1.5 mM or gallein 25 μM
Procedure, shortened: as §1

[9] = target: 3HA-MC4R (melanocortin-4 receptor) (human) (UniProt P32245)
Sequence of 3HA-MC4R (melanocortin-4 receptor) (human) (P32245 whole entry): as above

MC4R [10] = target: T1, MC4R; test: Intracellular cAMP / MC4R coupling to Gαs; type: cell-based; conditions: Fig. 4a

Q: For `CSCC[C@@H]1NC(=O)[C@H](C)NC(=O)[C@H]([C@@H](C)O)NC(=O)CNC(=O)[C@H](CC(C)C)NC(=O)[C@H](CCCCN)NC(=O)[C@H](CCCNC(=N)N)NC(=O)[C@@H]2CSSC[C@@H]3NC(=O)[C@@H]4CCCN4C(=O)[C@H](C(C)C)NC(=O)[C@H](CCC(N)=O)NC(=O)[C@H](CCC(N)=O)NC(=O)CNC(=O)[C@H](CC(C)C)NC(=O)[C@@H]4CSSC[C@H](NC(=O)[C@H]([C@@H](C)O)NC(=O)[C@H](C)NC(=O)[C@H](CSSC[C@@H](C(=O)N[C@@H](CO)C(=O)N[C@@H](CCCNC(=N)N)C(=O)N[C@H](C(=O)O)[C@@H](C)O)NC(=O)[C@@H]5CCCN5C(=O)[C@H](CC(N)=O)NC1=O)NC(=O)[C@@H]1CCCN1C(=O)[C@H](CC(=O)O)NC(=O)[C@H](CSSC[C@H](NC(=O)[C@H](CCCNC(=N)N)NC(=O)[C@H](CCCNC(=N)N)NC(=O)[C@H](CO)NC(=O)[C@@H](N)CO)C(=O)N[C@@H](C(C)C)C(=O)N[C@@H](CCCNC(=N)N)C(=O)N[C@@H](CC(C)C)C(=O)N[C@@H](Cc1c[nH]cn1)C(=O)N[C@@H](CCC(=O)O)C(=O)N[C@@H](CO)C(=O)N4)NC3=O)C(=O)N[C@@H](Cc1ccc(O)cc1)C(=O)N[C@H]1CSSC[C@H](NC(=O)[C@H](Cc3ccccc3)NC(=O)[C@H](C)NC(=O)[C@H](CC(N)=O)NC(=O)[C@H](Cc3ccccc3)NC(=O)[C@H](Cc3ccccc3)NC(=O)[C@H](CCCNC(=N)N)NC1=O)C(=O)N[C@@H](Cc1ccc(O)cc1)C(=O)N2` [AgRP, Agouti-related protein], which “coupling to Gαi” value (MC4R - Gαi) is on record?
A: did not appear to couple the MC4R to the cAMP inhibitory G protein, Gαi

Q: And the “effect on firing activity” value (PVN MC4R neurons [1]; AgRP, cells held around −50 mV)?
A: inhibiting their firing activity

Q: And the membrane potential response (PVN MC4R neurons [2]; 100 nM AgRP, bath application, current clamp, **p<0.01)?
A: hyperpolarized PVN MC4R neurons; also recorded: hyperpolarizing response

Q: What about the β-arrestin recruitment (MC4R [3]) of the same molecule?
A: did not appear to; also recorded: without any effect

Q: What about the “duration of increase of Tl+ flux” value ([4]; low dose AgRP 1 nM, data not shown) of the same molecule?
A: up to 24 h

Q: And the “effect on K+ current of PVN MC4R neurons” value (PVN MC4R neurons [5])?
A: generates hyperpolarizing current by opening of inward rectifying K^+ channels; also recorded: increases the density of an inward rectifying K^+ current

Q: What about the “reversal potential of AgRP-activated current” value (PVN MC4R neurons [5]; AgRP 50 nM, 20 mM external K+) of the same molecule?
A: −46.7 +/− 3.0 mV

Q: And the “increase of membrane conductance” value (PVN MC4R neurons [5]; AgRP 50 nM, 20 mM external K+, n=6)?
A: 75%

Q: Which results are given for `[Ba+2].[Cl-].[Cl-]` [BaCl2]?
A: amplitude of α-MSH depolarization at higher concentration of salt (PVN MC4R neurons [2]): increased amplitude; effect of BaCl2 or CsCl on α-MSH induced depolarization (PVN MC4R neurons [2]; current clamp): not blocked in higher concentrations; also recorded: persisted; sensitivity of Kir7.1 to external salt [6]: resistant

Q: Which “amplitude of α-MSH depolarization at higher concentration of salt” value (PVN MC4R neurons [2]) does the source give for `[Cl-].[Cs+]` [CsCl] here?
A: increased amplitude

Q: And the “effect of BaCl2 or CsCl on α-MSH induced depolarization” value (PVN MC4R neurons [2]; current clamp)?
A: not blocked in higher concentrations; also recorded: persisted

Q: And the “sensitivity of Kir7.1 to external salt” value [6]?
A: resistant

Q: For `Nc1nc2c(ncn2[C@@H]2O[C@H](COP(=O)(O)OP(O)(O)=S)[C@@H](O)[C@H]2O)c(=O)[nH]1` [GDPβS], which “effect on α-MSH induced depolarization” value (PVN MC4R neurons [2]; 5 mM GDPβS, intrapipette) is on record?
A: fails to block the α-MSH – induced depolarization; also recorded: failed to block α-MSH induced depolarization of PVN MC4R neurons

Q: And the “effect on D1 (SKF83822) mediated depolarization” value ([7]; 5 mM GDPβS intrapipette)?
A: blocks the depolarization and firing activity induced by SKF83822; also recorded: blocked D1 mediated depolarization

Q: Which results are given for `Nc1nc2c(ncn2[C@@H]2O[C@H](COP(=O)(O)OP(=O)(O)OP(O)(O)=S)[C@@H](O)[C@H]2O)c(=O)[nH]1` [GTPγS]?
A: effect on α-MSH induced firing or depolarization (PVN MC4R neurons [2]; GTPγS 1.5 mM, whole cell): ineffective in blocking neuronal firing or depolarization; also recorded: fails to block the depolarization induced by α-MSH; effect on DAMGO response [8]: does block the hyperpolarization induced by μ-opioid agonist

Q: For `CCCCCCCC(=O)OC[C@H](COP(=O)(O)O[C@@H]1[C@H](O)[C@H](O)[C@@H](OP(=O)(O)O)[C@H](OP(=O)(O)O)[C@H]1O)OC(=O)CCCCCCC` [PI(4,5)P2 diC8], which “effect on α-MSH induced depolarization” value (PVN MC4R neurons [2]; 100 μM PI(4,5)P2 diC8 in zero ATP internal solution) is on record?
A: significantly increased the amplitude of the α-MSH induced depolarization; also recorded: potentiated the α-MSH-induced response

Q: For `C=CCN1CCc2c(cc(O)c(O)c2Cl)C(c2cccc(C)c2)C1` (stereo not shown) [SKF83822], which “depolarization of PVN neurons by D1 agonist” value [7] is on record?
A: causes depolarization of PVN neurons; also recorded: depolarized PVN neurons

Q: For `Nc1ncnc2c1ncn2C1CCCO1` (stereo not shown) [SQ22536], which “effect on α-MSH induced depolarization” value (PVN MC4R neurons [2]; SQ22536 25 μM, adenylyl cyclase inhibition) is on record?
A: fails to block depolarizing effects of α-MSH; also recorded: failed to block α-MSH induced depolarization

Q: With `N#CC(=C(/N)Sc1ccccc1N)/C(C#N)=C(/N)Sc1ccccc1N` [U0126] as the molecule, how does the “effect on α-MSH induced increase in firing frequency” value (PVN MC4R neurons [1]; U0126 1 μM, whole cell) read?
A: ineffective in blocking neuronal firing or depolarization; also recorded: fails to block α-MSH -induced increase in firing frequency

Q: With `Cc1ccc(OCC(O)Cn2c(=N)n(Cc3ccccc3)c3ccccc32)cc1` (stereo not shown) [VU573] as the molecule, how does the “inhibition of depolarizing effect of α-MSH” value (PVN MC4R neurons [2]; 15 μM VU573, 250 nM α-MSH) read?
A: ~ 80%

Q: For `O=[N+]([O-])c1ccc(CN2CCOCCOCCN(Cc3ccc([N+](=O)[O-])cc3)CCOCC2)cc1` [VU590], which “effect of Kir blocker on α-MSH induced depolarization” value (PVN MC4R neurons [2]; 250 nM α-MSH, blocker concentration not given) is on record?
A: blocked

Q: For `O=C1OC2(c3ccccc31)c1ccc(O)c(O)c1Oc1c2ccc(O)c1O` [gallein], which “effect on α-MSH induced firing or depolarization” value (PVN MC4R neurons [2]; gallein 25 μM, Gβγ blocker) is on record?
A: ineffective in blocking neuronal firing or depolarization; also recorded: fails to inhibit α-MSH induced depolarization

Q: What about the “effect on DAMGO response” value [8] of the same molecule?
A: blocks the effects of DAMGO

Q: Which “effect of DAMGO on membrane potential” value [8] does the source give for DAMGO here?
A: hyperpolarization

Q: With “miniAgRP (AgRP 87-120) (from UniProt O00253 87-120) (peptide)” as the molecule, how does the stimulation of Kir7.1 activity, potency [9] read?
A: 1.7e-07

Q: What does the source list for “miniAgRP: AgRP analogue, AgRP87-120 (87-122); synthesized, purified and folded by authors (CVRLHESCLGQQVPCCDPCATCYCRFFNAFCYCR; ends and bridges not checked; also: folded, disulfide pairing not given here; UniProt O00253 87-120, looked up, fragment)”?
A: potency in inhibition of MC4R coupling to Gαs (MC4R [10]): retains normal affinity for MC4R, and potency in inhibition of MC4R coupling to Gαs; coupling of MC4R to Kir7.1 ([4]; Fig. 4b): lost its ability to couple MC4R to Kir7.1

B1: wtAgRP (83-132) (domain or fragment)
chain: SSRRCVRLHESCLGQQVPCCDPCATCYCRFFNAFCYCRKLGTAMNPCSRT
modifications: ends and bridges not checked; cysteine pairing not given here
Q: For B1, which stimulation of Kir7.1 activity, potency [9] is on record?
A: 3.6e-09
